The source of these data is ChEMBL document CHEMBL3244362, “Photoaffinity labeling of the angiotensin II receptor. 3. Receptor inactivation with photolabile hormone analogues” (J Med Chem, 1979).

By pA2 is commonly meant a measure of antagonist potency on a negative log scale.

Experiment [1] is filed under the species Oryctolagus cuniculus. In words: Binding affinity to angiotensin 2 receptor in albino New Zealand rabbit aorta relative to [Sar1]AT in absence of UV light.
The species entered for experiment [2] is Oryctolagus cuniculus. In words: Intrinsic activity at angiotensin 2 receptor in albino New Zealand rabbit aorta in absence of UV light. The class given is tissue-based. Put shortly: (§1)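 Rabbit aortic strips were suspended in Krebs solution at 37 °C, gassed with 95% O2/5% CO2, at 2.0 g tension, and equilibrated 60–90 min with bath changes every 10–15 min. Isometric contraction was recorded by force transducer in the dark. PD2 is the −log agonist concentration giving half-maximal contraction. pA2 is the −log antagonist concentration reducing a double agonist dose to a single-dose response. αE is intrinsic activity.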

For experiment [3], the species on record is Oryctolagus cuniculus. In words: Agonist activity at angiotensin 2 receptor in albino New Zealand rabbit aorta in absence of UV light. The class given is tissue-based. Put shortly: as §1
In experiment [4] the target is T1, Angiotensin II receptor (Rattus norvegicus) (UniProt P29089+P25095+P35351). The experiment is described as follows: Inactivation of angiotensin 2 receptor in Wistar rat aorta assessed as relaxation of angiotensin-induced contraction at 0.1 uM treated for 180 mins followed by UV light exposed for 10 mins relative to control in presence of noradrenaline. Put shortly: (§2)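 Strips in Krebs at 37 °C (95% O2/5% CO2, 2.0 g tension) received AT 0.2 μM at 60 and 120 min. The control agonist was noradrenaline for aorta and serotonin for stomach. At 180 min, peptide plus (4'amino)Phe 0.6 mM was added; after 5 min at maximal contraction, strips were UV-irradiated (365 nm black light) for 10 min and washed. AT response at 280 min was expressed as % of nonirradiated references. At least seven experiments; mean ± SE.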

The species named for experiment [5] is Oryctolagus cuniculus. In words: Inactivation of angiotensin 2 receptor in albino New Zealand rabbit aorta assessed as relaxation of angiotensin-induced contraction at 0.4 uM treated for 180 mins followed by UV light exposed for 10 mins relative to control in presence of noradrenaline. In kind it is tissue-based. Also noted: scale not given: the % may be the effect or the level left. Put shortly: as §2

For experiment [6], the species on record is Oryctolagus cuniculus. The experiment is described as follows: Inactivation of angiotensin 2 receptor in albino New Zealand rabbit aorta assessed as relaxation of angiotensin-induced contraction at 0.4 uM treated for 180 mins followed by UV light exposed for 10 mins relative to control in presence of [Leu8]-AT. The class given is tissue-based. On the set-up: scale not given: the % may be the effect or the level left. A digest of the protocol:
(§3)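 Protection protocol: aortic strips in Krebs at 37 °C were given AT 0.2 μM at 60 and 120 min, then preincubated 15 min with [Leu8]AT 5 μM (final) before the photolabel plus (4'amino)Phe 0.6 mM. After 5 min at maximal contraction, strips were UV-irradiated 10 min and washed only after photolysis. Residual AT response at 280 min was expressed as % of nonirradiated, identically incubated references.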

The species named for experiment [7] is Oryctolagus cuniculus. The experiment is described as follows: Inactivation of angiotensin 2 receptor in albino New Zealand rabbit aorta assessed as relaxation of angiotensin-induced contraction at 5 uM treated for 180 mins followed by UV light exposed for 10 mins relative to control in presence of noradrenaline. In kind it is tissue-based. On the set-up: scale not given: the % may be the effect or the level left. Put shortly: as §2

The species entered for experiment [8] is Oryctolagus cuniculus. The experiment is described as follows: Inactivation of angiotensin 2 receptor in albino New Zealand rabbit aorta assessed as relaxation of angiotensin-induced contraction at 5 uM treated for 180 mins followed by UV light exposed for 10 mins relative to control in presence of [Leu8]-AT. In kind it is tissue-based. Also noted: scale not given: the % may be the effect or the level left. A digest of the protocol: as §3

The species entered for experiment [9] is Oryctolagus cuniculus. In words: Inactivation of angiotensin 2 receptor in albino New Zealand rabbit aorta assessed as relaxation of angiotensin-induced contraction at 0.2 uM treated for 180 mins followed by UV light exposed for 10 mins relative to control in presence of [Leu8]-AT. On the set-up: scale not given: the % may be the effect or the level left. In kind it is tissue-based. A digest of the protocol: as §3

Experiment [10] is filed under the species Oryctolagus cuniculus. The experiment is described as follows: Inactivation of angiotensin 2 receptor in albino New Zealand rabbit aorta assessed as relaxation of angiotensin-induced contraction at 0.2 uM treated for 180 mins followed by UV light exposed for 10 mins relative to control in presence of noradrenaline. The class given is tissue-based. Also noted: scale not given: the % may be the effect or the level left. Put shortly: as §2

Experiment [11] is filed under the species Oryctolagus cuniculus. The experiment is described as follows: Inactivation of angiotensin 2 receptor in albino New Zealand rabbit aorta assessed as relaxation of angiotensin-induced contraction at 10 uM treated for 180 mins followed by UV light exposed for 10 mins relative to control in presence of [Leu8]-AT. The class given is tissue-based. On the set-up: scale not given: the % may be the effect or the level left. A digest of the protocol: as §3

The species entered for experiment [12] is Oryctolagus cuniculus. The experiment is described as follows: Inactivation of angiotensin 2 receptor in albino New Zealand rabbit aorta assessed as relaxation of angiotensin-induced contraction at 10 uM treated for 180 mins followed by UV light exposed for 10 mins relative to control in presence of noradrenaline. Also noted: scale not given: the % may be the effect or the level left. In kind it is tissue-based. A digest of the protocol: as §2

In experiment [13] the target is T1, Angiotensin II receptor (Rattus norvegicus). The experiment is described as follows: Inactivation of angiotensin 2 receptor in Wistar rat stomach assessed as relaxation of angiotensin-induced contraction at 1 uM treated for 180 mins followed by UV light exposed for 10 mins relative to control in presence of serotonin. Put shortly: as §2
A short description of experiment [14]: Antagonist activity at angiotensin 2 receptor in albino New Zealand rabbit aorta in absence of UV light. In kind it is tissue-based, Oryctolagus cuniculus. A digest of the protocol:
as §1

Active and inactive are the calls of the source. The calls are words filed in the database; no cut-off is given here. Square brackets hold non-standard residues; d marks the D form. Peptide text beside a SMILES is read from it. Phe(4-NO2) = N[C@@H](Cc1ccc([N+](=O)[O-])cc1)C(=O)O; Phe(4-N3) = [N-]=[N+]=Nc1ccc(C[C@H](N)C(=O)O)cc1; Phe(4-N2+) = N#[N+]c1ccc(C[C@H](N)C(=O)O)cc1; Sar = CNCC(=O)O

Regarding `CNCC(=O)N[C@@H](CCCNC(=N)N)C(=O)N[C@H](C(=O)N[C@@H](Cc1ccc(O)cc1)C(=O)N[C@H](C(=O)N[C@@H](Cc1cnc[nH]1)C(=O)N1CCC[C@H]1C(=O)N[C@@H](Cc1ccc(N=[N+]=[N-])cc1)C(=O)O)C(C)C)C(C)C`, the RBA in the experiment filed under Oryctolagus cuniculus [1] was 31%. This molecule also showed an Intrinsic activity in the experiment listed under Oryctolagus cuniculus [2] of 1. For the same molecule, the pD2 in the experiment filed under Oryctolagus cuniculus [3] is 8.72. Also, in experiment [4], the inhibition result was “Active”. Moreover, the values for the Activity in the experiment listed under Oryctolagus cuniculus [5] and in the experiment filed under Oryctolagus cuniculus [6] were 100% and 103%, respectively.

Turning to `CNCC(=O)N[C@@H](CCCNC(=N)N)C(=O)N[C@H](C(=O)N[C@@H](Cc1ccc(O)cc1)C(=O)N[C@H](C(=O)N[C@@H](Cc1cnc[nH]1)C(=O)N1CCC[C@H]1C(=O)N[C@@H](Cc1ccc([N+]#N)cc1)C(=O)O)C(C)C)C(C)C`, the Activity in the experiment listed under Oryctolagus cuniculus [7] was found to be 78%; in the experiment filed under Oryctolagus cuniculus [8] it was 72%. Also, the RBA in the experiment filed under Oryctolagus cuniculus [1] was 13%. In addition, the Intrinsic activity in the experiment listed under Oryctolagus cuniculus [2] was determined as 1. The same molecule displayed a pD2 in the experiment filed under Oryctolagus cuniculus [3] of 8.33.

The molecule `CNCC(=O)N[C@@H](CCCNC(=N)N)C(=O)N[C@H](C(=O)N[C@@H](Cc1ccc(O)cc1)C(=O)N[C@H](C(=O)N[C@@H](Cc1cnc[nH]1)C(=O)N1CCC[C@H]1C(=O)N[C@@H](Cc1ccc([N+](=O)[O-])cc1)C(=O)O)C(C)C)C(C)C` showed an RBA in the experiment listed under Oryctolagus cuniculus [1] of 69%. In the experiment filed under Oryctolagus cuniculus [2], the Intrinsic activity worked out at 0.46. The same molecule had a pD2 in the experiment filed under Oryctolagus cuniculus [3] of 9.07. Moreover, the Activity in the experiment listed under Oryctolagus cuniculus [5] came out at 95%.

As for `CNCC(=O)N[C@@H](CCCNC(=N)N)C(=O)N[C@H](C(=O)N[C@@H](Cc1ccc(O)cc1)C(=O)N[C@H](C(=O)N[C@@H](Cc1cnc[nH]1)C(=O)N1CCC[C@H]1C(=O)N[C@@H](Cc1ccccc1)C(=O)O)C(C)C)C(C)C` (H-[Sar]RVYVHPF-OH), in the experiment filed under Oryctolagus cuniculus [2], the Intrinsic activity turned out to be 1. Further, the Activity in the experiment listed under Oryctolagus cuniculus [9] and in the experiment listed under Oryctolagus cuniculus [10] was 100% each time. In the experiment listed under Oryctolagus cuniculus [3], this molecule registered a pD2 of 9.23.

For the molecule `CNCC(=O)N[C@@H](CCCNC(=N)N)C(=O)N[C@H](C(=O)N[C@@H](Cc1ccc([N+]#N)cc1)C(=O)N[C@H](C(=O)N[C@@H](Cc1cnc[nH]1)C(=O)N1CCC[C@H]1C(=O)N[C@@H](Cc1ccccc1)C(=O)O)C(C)C)C(C)C` (H-[Sar]RV[Phe(4-N2+)]VHPF-OH), the RBA in the experiment filed under Oryctolagus cuniculus [1] was found to be 0.66%. The same molecule returned an Intrinsic activity in the experiment listed under Oryctolagus cuniculus [2] of 1. The molecule further displayed a pD2 in the experiment listed under Oryctolagus cuniculus [3] of 7.05.

In the experiment listed under Oryctolagus cuniculus [1], `CNCC(=O)N[C@@H](CCCNC(=N)N)C(=O)N[C@H](C(=O)N[C@@H](Cc1ccc([N+]#N)cc1)C(=O)N[C@H](C(=O)N[C@@H](Cc1cnc[nH]1)C(=O)N1CCC[C@H]1C(=O)N[C@@H](Cc1ccc([N+]#N)cc1)C(=O)O)C(C)C)C(C)C` (H-[Sar]RV[Phe(4-N2+)]VHP[Phe(4-N2+)]-OH) registered an RBA of 1.3%. The Intrinsic activity in the experiment filed under Oryctolagus cuniculus [2] came out at 1. Besides, the pD2 in the experiment listed under Oryctolagus cuniculus [3] came out at 7.36.

Regarding `CNCC(=O)N[C@@H](CCCNC(=N)N)C(=O)N[C@H](C(=O)N[C@@H](Cc1ccc(N=[N+]=[N-])cc1)C(=O)N[C@H](C(=O)N[C@@H](Cc1cnc[nH]1)C(=O)N1CCC[C@H]1C(=O)N[C@@H](Cc1ccccc1)C(=O)O)C(C)C)C(C)C` (H-[Sar]RV[Phe(4-N3)]VHPF-OH), the results for the Activity in the experiment filed under Oryctolagus cuniculus [7] and in the experiment listed under Oryctolagus cuniculus [8] were 98% and 64%, respectively. This molecule came in with an RBA in the experiment filed under Oryctolagus cuniculus [1] of 0.26%. The same molecule gave an Intrinsic activity in the experiment listed under Oryctolagus cuniculus [2] of 0.75. This molecule returned a pD2 in the experiment filed under Oryctolagus cuniculus [3] of 6.65.

In turn, `CNCC(=O)N[C@@H](CCCNC(=N)N)C(=O)N[C@H](C(=O)N[C@@H](Cc1ccc(N=[N+]=[N-])cc1)C(=O)N[C@H](C(=O)N[C@@H](Cc1cnc[nH]1)C(=O)N1CCC[C@H]1C(=O)N[C@@H](Cc1ccc(N=[N+]=[N-])cc1)C(=O)O)C(C)C)C(C)C` (H-[Sar]RV[Phe(4-N3)]VHP[Phe(4-N3)]-OH) showed an RBA in the experiment filed under Oryctolagus cuniculus [1] of 0.07%. The same molecule had an Intrinsic activity in the experiment filed under Oryctolagus cuniculus [2] of 0.8. Moreover, in the experiment listed under Oryctolagus cuniculus [3], the pD2 worked out at 6.12. Also, the Activity was 92% in the experiment listed under Oryctolagus cuniculus [11] and 100% in the experiment listed under Oryctolagus cuniculus [12].

As to `CNCC(=O)N[C@@H](CCCNC(=N)N)C(=O)N[C@H](C(=O)N[C@@H](Cc1ccc([N+](=O)[O-])cc1)C(=O)N[C@H](C(=O)N[C@@H](Cc1cnc[nH]1)C(=O)N1CCC[C@H]1C(=O)N[C@@H](Cc1ccccc1)C(=O)O)C(C)C)C(C)C` (H-[Sar]RV[Phe(4-NO2)]VHPF-OH), the RBA in the experiment filed under Oryctolagus cuniculus [1] worked out at 0%. Further, the Intrinsic activity in the experiment listed under Oryctolagus cuniculus [2] was determined as 0. Moreover, the pD2 in the experiment filed under Oryctolagus cuniculus [3] was < 5. For the same molecule, the inhibition result in experiment [13] was “inactive”. The pA2 in experiment [14] is listed as < 5. Besides, the Activity in the experiment filed under Oryctolagus cuniculus [11] was determined as 102%; in the experiment listed under Oryctolagus cuniculus [12] it was 105%.

In turn, `CNCC(=O)N[C@@H](CCCNC(=N)N)C(=O)N[C@H](C(=O)N[C@@H](Cc1ccc([N+](=O)[O-])cc1)C(=O)N[C@H](C(=O)N[C@@H](Cc1cnc[nH]1)C(=O)N1CCC[C@H]1C(=O)N[C@@H](Cc1ccc([N+](=O)[O-])cc1)C(=O)O)C(C)C)C(C)C` (H-[Sar]RV[Phe(4-NO2)]VHP[Phe(4-NO2)]-OH) yielded an RBA in the experiment listed under Oryctolagus cuniculus [1] of 0.06%. For the same molecule, in the experiment listed under Oryctolagus cuniculus [2], the Intrinsic activity amounted to 0.5. This molecule also yielded a pD2 in the experiment listed under Oryctolagus cuniculus [3] of 6.02. For the same molecule, the Activity in the experiment listed under Oryctolagus cuniculus [12] turned out to be 99%.
